Test results reported in ChEMBL document CHEMBL5724801, “EUbOPEN Chemogenomics Library - Multiplex” (2024).
Several values for one entry are separate records, joined by “and”; a condition that tells them apart may be missing. Equal entries are not always repeated.

Test system: U2OS
Experiment: Multiplex assay against U2OS
Assay type: toxicity, cell-based
Details: human
Method in brief: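 Live cells carried four stains from seeding: Hoechst33342, BioTracker Green Microtubule Cytoskeleton Dye, MitoTracker Red and Annexin V Alexa Fluor 680. They were imaged on a CQ1 microscope at 37°C and 5% CO2 after compound addition. Using CellPathfinder machine-learning gating, cells were split into Hoechst high-intensity objects or normal cells, normal cells into healthy, pyknosed or fragmented nuclei, and pyknosed cells into mitotic or apoptotic; tubulin, mitochondrial-mass and membrane-permeability phenotypes are per cents of healthy-nucleus cells.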

[1] = 12 h, 1 µM, compound concentration 1 uM
[2] = 12 h, 10 µM, compound concentration 10 uM
[3] = 24 h, 1 µM, compound concentration 1 uM
[4] = 24 h, 10 µM, compound concentration 10 uM
[5] = 48 h, 1 µM, compound concentration 1 uM
[6] = 48 h, 10 µM, compound concentration 10 uM

## Cc1cc(O)c(-c2ccc([C@@H](C)CN(C)C)cc2)c2c1[nH]c(=O)c1sccc12
[1]
  Population Apoptotic (%): 70% [middle of 4 runs]
  Population Healthy Nuclei (%): 48% and 63% and 56.09% and 62.5%
  Population Hoechst High Intensity Objects (%): 4% and 2% and 0.32% and 0%
  Population Normal (%): 95% and 97% and 99.68% and 100%
  Population Tubulin-Different-Phenotype (%): 12% and 14% and 4% and 6.67%
[2]
  Population Apoptotic (%): 64% and 69% and 40.85% and 42.19%
  Population Healthy Nuclei (%): 50% and 56% and 56.98% and 52.11%
  Population Hoechst High Intensity Objects (%): 4% and 8% and 0%
  Population Mitotic Cells (%): 35% and 30% and 59.15% and 57.81%
  Population Normal (%): 95% and 91% and 100%
  Population Pyknosed Nuclei (%): 41.28% [middle of 4 runs]
  Population Tubulin-Different-Phenotype (%): 72% and 45% and 70.41% and 64.86%
[3]
  Population Apoptotic (%): 92% [middle of 4 runs]
  Population Healthy Nuclei (%): 34% [middle of 4 runs]
  Population Hoechst High Intensity Objects (%): 8% and 6% and 0.34% and 0%
  Population Normal (%): 91% and 93% and 99.66% and 100%
  Population Tubulin-Different-Phenotype (%): 19% and 12% and 11.11% and 17.07%
[4]
  Population Apoptotic (%): 81% and 82% and 58.37% and 68.63%
  Population Healthy Nuclei (%): 31% [middle of 4 runs]
  Population Hoechst High Intensity Objects (%): 9% [middle of 4 runs]
  Population Membrane Permeable-Phenotype (%): 16% [middle of 4 runs]
  Population Mitochondria Different-Phenotype (%): 70% [middle of 4 runs]
  Population Mitotic Cells (%): 31.37% [middle of 4 runs]
  Population Normal (%): 90% and 87% and 99.35% and 100%
  Population Pyknosed Nuclei (%): 67.86% [middle of 4 runs]
  Population Tubulin-Different-Phenotype (%): 64.47% [middle of 4 runs]
  Total Cell Count: 210 [middle of 4 runs]
[5]
  Population Apoptotic (%): 96% and 100% and 72.95% and 83.47%
  Population Healthy Nuclei (%): 18% [middle of 4 runs]
  Population Normal (%): 82% and 84% and 99.63% and 98.84%
  Population Tubulin-Different-Phenotype (%): 25% and 50% and 28.57%
  Total Cell Count: 250 [middle of 4 runs]
[6]
  Population Apoptotic (%): 96% and 100% and 80.93% and 86.67%
  Population Healthy Nuclei (%): 17% and 13% and 14.23% and 9.84%
  Population Mitochondria Different-Phenotype (%): 45% and 50% and 33.33%
  Population Mitotic Cells (%): 13.33% [middle of 4 runs]
  Population Normal (%): 79% and 84% and 98.92% and 99.19%
  Population Pyknosed Nuclei (%): 31% and 78.47% and 86.07%
  Population Tubulin-Different-Phenotype (%): 64% [middle of 4 runs]
  Total Cell Count: 220 [middle of 4 runs]

## O=C1N=C(NCc2cccs2)S/C1=C\c1ccc2ncccc2c1
[1]
  Population Apoptotic (%): 36.36% and 33.33%
  Population Fragmented Nuclei (%): 2.87% and 8.81%
  Population Healthy Nuclei (%): 87.42% and 78.76%
  Population Hoechst High Intensity Objects (%): 0%
  Population Membrane Permeable-Phenotype (%): 0.51% and 3.95%
  Population Mitotic Cells (%): 63.64% and 66.67%
  Population Normal (%): 100%
  Population Pyknosed Nuclei (%): 9.71% and 12.44%
  Population Tubulin-Different-Phenotype (%): 1.01% and 1.97%
  Total Cell Count: 453 and 193
[2]
  Population Apoptotic (%): 55% and 44%
  Population Fragmented Nuclei (%): 1.99% and 5.59%
  Population Healthy Nuclei (%): 91.39% and 78.88%
  Population Hoechst High Intensity Objects (%): 0%
  Population Membrane Permeable-Phenotype (%): 16.67% and 19.69%
  Population Mitotic Cells (%): 45% and 56%
  Population Normal (%): 100%
  Population Pyknosed Nuclei (%): 6.62% and 15.53%
  Population Tubulin-Different-Phenotype (%): 18.48% and 14.96%
  Total Cell Count: 302 and 161
[3]
  Population Apoptotic (%): 37.5% and 40.54%
  Population Fragmented Nuclei (%): 1.66% and 6.39%
  Population Healthy Nuclei (%): 87.71% and 79.7%
  Population Hoechst High Intensity Objects (%): 0%
  Population Membrane Permeable-Phenotype (%): 0.95% and 5.19%
  Population Mitochondria Different-Phenotype (%): 0.19% and 9.91%
  Population Mitotic Cells (%): 62.5% and 59.46%
  Population Normal (%): 100%
  Population Pyknosed Nuclei (%): 10.63% and 13.91%
  Population Tubulin-Different-Phenotype (%): 0.38% and 1.42%
  Total Cell Count: 602 and 266
[4]
  Population Apoptotic (%): 68.42%
  Population Fragmented Nuclei (%): 4.38% and 8.12%
  Population Healthy Nuclei (%): 76.43% and 68.12%
  Population Hoechst High Intensity Objects (%): 0%
  Population Membrane Permeable-Phenotype (%): 10.57% and 12.84%
  Population Mitotic Cells (%): 31.58%
  Population Normal (%): 100%
  Population Pyknosed Nuclei (%): 19.19% and 23.75%
  Population Tubulin-Different-Phenotype (%): 13.66% and 9.17%
  Total Cell Count: 297 and 160
[5]
  Population Apoptotic (%): 47.06% and 45.1%
  Population Fragmented Nuclei (%): 4.77% and 4%
  Population Healthy Nuclei (%): 86.23% and 84%
  Population Hoechst High Intensity Objects (%): 0.09% and 0%
  Population Membrane Permeable-Phenotype (%): 0.92% and 1.96%
  Population Mitochondria Different-Phenotype (%): 0.1% and 4.48%
  Population Mitotic Cells (%): 52.94% and 54.9%
  Population Normal (%): 99.91% and 100%
  Population Pyknosed Nuclei (%): 9% and 12%
  Population Tubulin-Different-Phenotype (%): 0.82% and 0.28%
  Total Cell Count: 1134 and 425
[6]
  Population Apoptotic (%): 81.63% and 92.42%
  Population Fragmented Nuclei (%): 10.65% and 9.25%
  Population Healthy Nuclei (%): 57.74% and 52.6%
  Population Hoechst High Intensity Objects (%): 0%
  Population Membrane Permeable-Phenotype (%): 3.91% and 5.49%
  Population Mitotic Cells (%): 18.37% and 7.58%
  Population Normal (%): 100%
  Population Pyknosed Nuclei (%): 31.61% and 38.15%
  Total Cell Count: 310 and 173

## CCn1c(-c2nc3cc(C(=O)N4CCCC(N)C4)ccc3n2C)cc2ccccc21.Cl (configuration not stated)
[1]
  Population Healthy Nuclei (%): 67% and 77% and 89.25% and 83.07%
  Population Hoechst High Intensity Objects (%): 0% and 5%
  Population Membrane Permeable-Phenotype (%): 4% [middle of 4 runs]
  Population Normal (%): 99% and 94% and 100%
  Population Tubulin-Different-Phenotype (%): 2.36% [middle of 4 runs]
[2]
  Population Apoptotic (%): 48% [middle of 4 runs]
  Population Healthy Nuclei (%): 56% and 60% and 74.57% and 67.27%
  Population Hoechst High Intensity Objects (%): 2% and 1% and 0%
  Population Mitotic Cells (%): 51% and 45% and 65.85% and 73.91%
  Population Normal (%): 97% and 98% and 100%
  Population Pyknosed Nuclei (%): 19% and 18% and 23.43% and 27.88%
  Population Tubulin-Different-Phenotype (%): 27% and 48% and 33.72% and 25.23%
  Total Cell Count: 277 [middle of 4 runs]
[3]
  Population Apoptotic (%): 66% [middle of 4 runs]
  Population Healthy Nuclei (%): 68% and 92.18% and 84.19%
  Population Hoechst High Intensity Objects (%): 1% and 3% and 0.17% and 0%
  Population Normal (%): 98% and 96% and 99.83% and 100%
  Population Pyknosed Nuclei (%): 9% and 5% and 6.49% and 13.68%
[4]
  Population Apoptotic (%): 62% and 73% and 40% and 53.33%
  Population Healthy Nuclei (%): 54% and 64% and 74.61% and 71.91%
  Population Hoechst High Intensity Objects (%): 2% and 3% and 0%
  Population Mitotic Cells (%): 46.67% [middle of 4 runs]
  Population Normal (%): 97% and 96% and 100%
  Population Pyknosed Nuclei (%): 17% and 16% and 21.16% and 25.28%
  Population Tubulin-Different-Phenotype (%): 15.62% [middle of 4 runs]
[5]
  Population Apoptotic (%): 75% and 70% and 44% and 47.83%
  Population Healthy Nuclei (%): 76% and 70% and 90.93% and 86.01%
  Population Hoechst High Intensity Objects (%): 2% and 4% and 0%
  Population Membrane Permeable-Phenotype (%): 8% and 10% and 1.19% and 2.66%
  Population Mitochondria Different-Phenotype (%): 3% and 9% and 0.33% and 7.4%
  Population Mitotic Cells (%): 52.17% [middle of 4 runs]
  Population Normal (%): 97% and 95% and 100%
  Population Pyknosed Nuclei (%): 6% and 7% and 7.4% and 11.7%
  Population Tubulin-Different-Phenotype (%): 5% and 8% and 1.41% and 1.78%
[6]
  Population Apoptotic (%): 78% and 77% and 57.94% and 60%
  Population Healthy Nuclei (%): 53% and 64% and 76.68% and 73.28%
  Population Hoechst High Intensity Objects (%): 5% and 6% and 0% and 0.4%
  Population Mitotic Cells (%): 40% [middle of 4 runs]
  Population Normal (%): 94% and 93% and 100% and 99.6%
  Population Pyknosed Nuclei (%): 19% and 16% and 18.03% and 22.27%
  Population Tubulin-Different-Phenotype (%): 14.92% [middle of 4 runs]
